Compound activity as filed in PubChem.
This is a sample that favours compounds with a hit; in the whole collection about 0.99% have one here.
Tn6 DDE FP – inhibitors of Tn6 peptide binding to fibrin DD(E), primary screen, biochemical, fluorescence polarization, human fibrin, Tn6 probe | Fibrin DD(E) TRITC-Tn6 fluorescence polarization displacement | 370,000 compounds, 0.21% hits | AID 720509, 2013 | Fibrinogen beta chain (Homo sapiens), P02675 | inhibition, % at 8.3 µM;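 active = inhibition above a per-campaign cutoff: mean of compounds within control limits plus 3 SD, cut at about 15% in these data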
ABCG2 inh – ABCG2 efflux pump inhibitors, primary screen, multiplex with ABCB1, IgMXP3 cells, flow cytometry. Broad substrate specificity ATP-binding cassette transporter ABCG2 (Homo sapiens), Q9UNQ0. JC-1 efflux. inhibition, % at 6.6 µM. 190,000 compounds, 0.1% hits;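 active = inhibition above 80%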
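Incubation: cells with compound and JC-1, 10 min at 25 °C, rotating, no wash / Test system: IgMXP3 (ABCG2) plus far-red-tagged CCRF-Adr (ABCB1) cells / Compound dosing: one concentration, 6.6 µM final / Also added: JC-1 fluorescent substrate / Evaluation: efflux inhibition in percent versus controls / Detection: flow cytometry, 530 nm JC-1 signal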
GRK2 aptamer HTS – compounds blocking aptamer binding on GRK2 – biochemical, human GRK2, bead flow cytometry, HTS, primary screen; AID 488847, 2010; FAM-aptamer displacement from GRK2; inhibition of aptamer binding, % at 10 µM; Beta-adrenergic receptor kinase 1 (Homo sapiens), P25098; 330,000 compounds, 0.59% hits;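 active = inhibition of aptamer binding above 40%, roughly 3 SD of noise, on plates passing a quality check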;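 also: median bead fluorescence of bound FAM aptamer so fluorescent compounds give negative values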
Target sequence (P25098 whole entry, looked up): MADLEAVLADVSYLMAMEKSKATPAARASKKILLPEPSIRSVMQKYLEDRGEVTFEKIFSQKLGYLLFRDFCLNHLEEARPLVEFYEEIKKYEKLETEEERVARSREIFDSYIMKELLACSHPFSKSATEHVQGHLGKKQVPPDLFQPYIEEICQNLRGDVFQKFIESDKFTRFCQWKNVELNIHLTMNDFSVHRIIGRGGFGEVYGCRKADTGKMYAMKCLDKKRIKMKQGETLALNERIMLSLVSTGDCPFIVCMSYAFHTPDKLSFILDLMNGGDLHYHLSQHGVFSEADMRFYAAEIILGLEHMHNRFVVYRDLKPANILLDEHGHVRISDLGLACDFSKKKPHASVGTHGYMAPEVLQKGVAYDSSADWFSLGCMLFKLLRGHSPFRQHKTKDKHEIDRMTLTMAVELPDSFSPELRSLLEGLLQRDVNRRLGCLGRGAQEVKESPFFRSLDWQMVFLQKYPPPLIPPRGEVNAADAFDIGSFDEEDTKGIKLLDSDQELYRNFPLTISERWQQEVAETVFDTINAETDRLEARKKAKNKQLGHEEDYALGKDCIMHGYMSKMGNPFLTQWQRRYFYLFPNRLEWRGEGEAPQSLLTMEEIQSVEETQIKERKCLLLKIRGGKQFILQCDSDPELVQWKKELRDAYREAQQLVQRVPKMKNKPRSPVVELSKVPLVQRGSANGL
Ins promoter up – insulin promoter activators in MIN6 cells, imaging, high-content screening, mouse beta cells. z-score at 5 µM. AID 1625, 2009. 190,000 compounds, 0.3% hits. MIN6 insulin promoter-GFP reporter; stronger effect = higher value;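 active = z-score above 3 at 5 µM with at least 500 cells counted in the well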
ABCB1 block – ABCB1 efflux pump inhibitors, primary screen, cell-based, multiplex, flow cytometry, ABCG2 counter-screen | ATP-dependent translocase ABCB1 (Homo sapiens), P08183 | CCRF-Adr cells, JC-1 efflux | inhibition, % at 6.6 µM | 190,000 compounds, 0.067% hits | AID 1326, 2008; in the data active = inhibition above about 40%;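 also: higher value means more JC-1 retained so stronger ABCB1 efflux block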
Tn7 DDE FP – inhibitors of Tn7 peptide binding to fibrin DD(E), primary screen, biochemical, fluorescence polarization, human fibrin, Tn7 probe | FP displacement of FITC-Tn7 peptide from fibrin DD(E); 0% = median of compound wells per plate | inhibition, % at 8.3 µM | 370,000 compounds, 0.13% hits;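 active = inhibition above the mean of compounds falling within the control limits plus 3 SD of them, cut at about 14% in these data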
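Test system – human fibrin DD(E) · Times – 10 min preincubation, 3 h with tracer, room temperature · Detection – fluorescence polarization of the labelled Tn7 tracer · Measure – percent inhibition normalized to high-control wells · Benchmarks – high control wells with 10 µM unlabelled Aha-Tn7 peptide (full inhibition) · Repeats – singlicate testing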
GRK2 inh confirm – GRK2 aptamer-displacing inhibitors, retest, confirmation, biochemical, cherry pick 1, bead flow cytometry; shares compounds with GRK2 aptamer HTS; bead-bound GRK2, FAM-aptamer displacement; aptamer displacement, % at 10 µM; 2,000 compounds, 4% hits;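 active = aptamer displacement above 40%, near three times the noise of non-fluorescent compounds, on plates passing quality checks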;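 also: negative values mostly reflect intrinsic compound fluorescence rather than true enhancement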
Aptamer quench 1 – fluorescent aptamer quenching in GRK2 counter-screen dose response. Fluorescent RNA aptamer beads, flow cytometry; stronger effect = higher value. 110 tested, under 10 active. fluorescence change (kMESF span), kMESF (test concentration not listed). shares compounds with GRK2 aptamer HTS. AID 504521;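 active = compounds whose bead fluorescence drops by more than 37 kMESF across the dose range, marking them as dye quenchers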
FAM quench CP1 – quenches fluorescent RNA aptamer, GRK2 hit artifact; 2,000 tested, under 10 active; fluorescence response (% of DMSO), % at 10 µM; Carboxyfluorescein RNA aptamer on beads, flow cytometry quenching; stronger effect = lower value; shares compounds with GRK2 aptamer HTS;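 active = compounds that quench the bead-bound fluorescent RNA probe, cutting fluorescence to under half of the solvent control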;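 also: counterscreen run without GRK2 so only probe quenching by compound is measured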
GRK2 CP2 – GRK2 aptamer-displacing inhibitors, hit retest, confirmation, biochemical, cherry pick 2, bead flow cytometry; bead-bound GRK2, FAM-aptamer displacement; inhibition of aptamer binding, % at 10 µM; 360 tested, under 10 active; shares compounds with GRK2 aptamer HTS; AID 504782, 2011;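 active = inhibition of aptamer binding above 40%, about triple the noise seen with nonglowing compounds, on plates passing quality control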;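 also: negative values mostly come from compounds that fluoresce themselves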
FAM quench CP2 – quenches fluorescent RNA aptamer, GRK2 hit artifact. shares compounds with GRK2 aptamer HTS. carboxyfluorescein RNA aptamer beads, flow cytometry quenching; stronger effect = lower value. fluorescence response vs DMSO, % at 10 µM. 360 tested, under 10 active. AID 588494;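 active = response vs DMSO under 50%, meaning signal dropped by over half, treated as fluorescence quencher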;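 also: labelled aptamer on streptavidin beads without GRK2 as a quench counter-screen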
Large screens that a line does not name were inactive (follow-up assays come after a bar, where shown).

Cc1ccc(N2C(=O)[C@@H]3C(c4cccnc4)=NO[C@@H]3C2=O)cc1	none (no result: ABCG2 inh, ABCB1 block)
CC(=O)Nc1nc2c(F)cccc2s1	none (no result: ABCG2 inh, Ins promoter up, ABCB1 block)
Cc1ccccc1Cn1cc(CN2[C@H](CC(C)C)COc3cc(Br)ccc3S2(=O)=O)nn1	none (no result: ABCG2 inh, GRK2 aptamer HTS, Ins promoter up, ABCB1 block)
C[C@H]1[C@H](N)CC[C@@]23CCCN2C(=O)CCC[C@@H]13	none (no result: ABCG2 inh, GRK2 aptamer HTS, Ins promoter up, ABCB1 block)
Cc1ccc(N2CC(C(=O)Nc3cccc(C(=O)NC4CC4)c3)CC2=O)cc1 (centres undefined)	none (no result: ABCG2 inh, Ins promoter up, ABCB1 block) | GRK2 inh confirm inactive | FAM quench CP1 inactive
CC(=O)c1cc(-c2ccc3c(c2)OCO3)c(=O)n2c1CCC2	none (no result: ABCG2 inh, GRK2 aptamer HTS, Ins promoter up, ABCB1 block)
Cc1nnc(C)c2c(C)n(Cc3ccc4c(c3)OCO4)c(C)c12	GRK2 aptamer HTS 64 | GRK2 inh confirm inactive | FAM quench CP1 inactive
COc1cccc(CNC(=O)CCS(=O)(=O)c2ccc3c(c2)NC(=O)C(C)S3)c1 (centres undefined)	none (no result: ABCG2 inh, Ins promoter up, ABCB1 block)
COc1ccc(C2CC(C(F)(F)F)n3nc(C(=O)Nc4c(C)n(C)n(-c5ccccc5)c4=O)c(Cl)c3N2)cc1 (centres undefined)	none (no result: Tn6 DDE FP, Tn7 DDE FP) | GRK2 inh confirm inactive | FAM quench CP1 inactive
COc1ccc(Cc2nc3c4c(ncn3n2)Oc2c(ccc3ccccc23)C4c2ccc(OC)c(OC)c2)cc1 (centres undefined)	none
Cc1cccc(C)c1N1C(=O)[C@@H]2C(c3ccccc3Cl)=NO[C@@H]2C1=O	none (no result: ABCG2 inh, ABCB1 block) | GRK2 CP2 inactive | FAM quench CP2 inactive
Cc1cc(C)nc(SCNC(=O)c2ccccc2)n1	GRK2 aptamer HTS 48 | GRK2 inh confirm inactive | FAM quench CP1 inactive
Cc1ccc(/C=N\NC(=O)CN2CCN(S(=O)(=O)c3ccc(Br)cc3)CC2)s1	none (no result: ABCG2 inh, GRK2 aptamer HTS, Ins promoter up, ABCB1 block)
COC(=O)[C@]12C[C@H](CC(=O)N3CCCCC3)C(=O)N(CCc3ccc(OC)c(OC)c3)C1=C[C@H](C1CCCC1)O[C@@H]2C	none (no result: ABCG2 inh, GRK2 aptamer HTS, Ins promoter up, ABCB1 block)
CC(=O)N1c2ccc(S(=O)(=O)NCCC(=O)NCCc3cccc(C)c3)cc2CC1C (centres undefined)	GRK2 aptamer HTS 77 (no result: ABCG2 inh, Ins promoter up, ABCB1 block) | GRK2 inh confirm inactive | FAM quench CP1 inactive
O=C(CCC1CCN(Cc2nccs2)CC1)Nc1ccccc1	none (no result: ABCG2 inh, GRK2 aptamer HTS, Ins promoter up, ABCB1 block)
COc1ccc(OC)c(N2C(=O)c3cccnc3C2=O)c1	none (no result: ABCG2 inh, Ins promoter up, ABCB1 block)
O=C(Cc1cccs1)Nc1nc2c(ccc3ccccc32)s1	none | GRK2 CP2 inactive | FAM quench CP2 inactive
Cc1nnc(SCc2cccc3ccccc23)n(N)c1=O	none
Cn1nccc1C(=O)Nc1ccc2c(c1)OCCO2	GRK2 aptamer HTS 100 | GRK2 inh confirm inactive | FAM quench CP1 inactive
